This passage reports yeast fitness results from the RNAGym collection of RNA variant scans (doi:10.1126/science.aae0568).

Fewer inactive variants are shown than the library holds. Bounds are passed on as bounds.

First the molecules themselves.
B1: tRNA (parent)
chain: GUUCCGUUGGCGUAAUGGUAACGCGUCUCCCUCCUAAGGAGAAGACUGCGGGUUCGAGUCCCGUACGGAACG

This data set covers variants of B1. As to the kind of experiment: yeast fitness relative to wild type (ratio to wild type); higher = fitter; tRNA-Arg(CCU), competitive growth, 37 C, YPD. The essentials: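 Amplicons of the tRNA-Arg(CCU) gene were sequenced, 100-nucleotide paired-end, from the start population and from each end population of a pooled yeast competition. The competition, in six parallel replicates, lasted 24 hours in YPD at 37°C. Fitness relative to wild type was calculated from changes in genotype frequencies. Genotypes had to have ≥ 100 starting reads, and estimates < 0.5 were set to 0.5.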
As to C4A C62A, the yeast fitness was 0.675.

For the variant C4A C62U, the yeast fitness was 0.852.

For the variant C4A U16C C27G A42G U53A, the yeast fitness was not above 0.5.

As to C4A G18A C27A A37C C61A, the yeast fitness was not above 0.5.

As to C4A C22U C33G A45C U53G A69C, the yeast fitness is 0.57.

Turning to C4A U16A A43C, the yeast fitness was not above 0.5.

Take C4A C33A A40U A70G: the yeast fitness was not above 0.5.

C4A C29U C31U U54G A65U G67A: the yeast fitness was not above 0.5.

C4A C11U U32A G38C U47A: the yeast fitness is not above 0.5.

On to C4A C27U C33U A36U G63C, for which the yeast fitness was not above 0.5.

Regarding C4A C29G A36U A65G C66U, the yeast fitness is not above 0.5.

On to C4A G6A A45U G58A A65G, for which the yeast fitness is not above 0.5.

For the variant C4A G17A A42U C55G, the yeast fitness was not above 0.5.

On to C4A G17A G41A A57C, for which the yeast fitness is not above 0.5.

As for C4A C11G U19G G56C, the yeast fitness stood at 0.528.

C4A G17A G41A C61U G63U G68A: the yeast fitness is not above 0.5.

As for C4A C33A C60A G63A U64C, the yeast fitness was not above 0.5.

As to C4A U13A A21G G58C G68A, the yeast fitness amounted to 0.607.

As for C4A G17A C61A, the yeast fitness worked out at 0.534.

As for C4A C29A A70C, the yeast fitness is not above 0.5.

Consider C4A U13A C30A U32C C61G G68C, for which the yeast fitness is not above 0.5.

Regarding C4A C22G C30U A40G A45C, the yeast fitness was not above 0.5.

Turning to C4A G23A C33G G63C A65U, the yeast fitness was not above 0.5.

As for C4A G18A C27A A37C G56A G68U, the yeast fitness is not above 0.5.

For the variant C4A C33U C60G, the yeast fitness is 0.601.

With C4A U7C A15G C30A A57C, the yeast fitness was not above 0.5.

With C4A C11A G39A G41C C46A G68A, the yeast fitness is not above 0.5.

With C4A U16C G17A A69U, the yeast fitness is not above 0.5.

On to C4A C33U A36C A40G, for which the yeast fitness was not above 0.5.

In the case of C4A C31G A40U U64A, the yeast fitness was not above 0.5.

As to C4A G10A U28A C55G, the yeast fitness is not above 0.5.

For C4A C22U G48C, the yeast fitness is not above 0.5.

Regarding C4A G9A C22A C27G U53A A65G, the yeast fitness is not above 0.5.

For C4A G10C G63C A69U, the yeast fitness is not above 0.5.

As for C4A G48A A65C, the yeast fitness was found to be 0.618.

Turning to C4A C30A G48C, the yeast fitness was not above 0.5.

For the variant C4A G12A A42G, the yeast fitness was not above 0.5.

With C4A C61U G68A, the yeast fitness was determined as 0.541.

For the variant C4A C30U U59A, the yeast fitness is not above 0.5.

As for C4A C34G A40U U47A G67C, the yeast fitness was determined as 0.55.

For the variant C4A U7A C31U C61G, the yeast fitness is not above 0.5.

As for C4A G52C, the yeast fitness was determined as 0.661.

Turning to C4A G23A C24G, the yeast fitness is not above 0.5.

C4A G18C C29A C31A A57G: the yeast fitness was not above 0.5.

For the variant C4A C29U C31G C33A, the yeast fitness is not above 0.5.

Regarding C4A G9C C11G C33G A37C A45C, the yeast fitness was not above 0.5.

Regarding C4A C31G G51C, the yeast fitness is 0.524.

For the variant C4A G9A U16A A40G C46U, the yeast fitness is not above 0.5.

With C4A C11U G41A C60G A65G, the yeast fitness is not above 0.5.

With C4A G9A G44C G51A G58C U59A, the yeast fitness was not above 0.5.

As for C4A G44C, the yeast fitness was determined as 0.742.

In the case of C4A G18C C29A C31A A70C, the yeast fitness is not above 0.5.

Take C4A C30G A40U C60G G63C: the yeast fitness is not above 0.5.

As to C4A G25C, the yeast fitness is 0.833.

Turning to C4A C29U G52C, the yeast fitness is not above 0.5.

As to C4A U8G A14U A70U, the yeast fitness was not above 0.5.

As to C4A C22A G44C, the yeast fitness is not above 0.5.

C4A C46U A57C: the yeast fitness is 0.529.

Consider C4A C33A G39C C49U U54A A70U, for which the yeast fitness was not above 0.5.

For C4A C31U U35C, the yeast fitness was not above 0.5.

For C4A C24A, the yeast fitness was found to be 0.595.

Regarding C4A U16C G17A C62A, the yeast fitness is not above 0.5.

In the case of C4A G6A C11A C22U C29U C55A, the yeast fitness is not above 0.5.

As to C4A G9A C22A C27G G56A, the yeast fitness was not above 0.5.

Take C4A U7A U8G A45C: the yeast fitness was not above 0.5.

As to C4A C29G A57G U59A G68U A70G, the yeast fitness came to 0.571.

For C4A C29A C34A C62U, the yeast fitness is not above 0.5.

On to C4A C34U A57U, for which the yeast fitness was not above 0.5.

For the variant C4A G39C G51A, the yeast fitness was not above 0.5.

Take C4A C33G G41C G56C G58A G63C A65U: the yeast fitness is not above 0.5.

Regarding C4A C30A A37C G58A A70U, the yeast fitness was not above 0.5.

Turning to C4A C33A C34U G39C U54A, the yeast fitness was not above 0.5.

In the case of C4A G17C G23C A45C A70G, the yeast fitness was not above 0.5.

As for C4A G23A C31G A40C G48C C66A, the yeast fitness is not above 0.5.

For C4A G6A G23A C49A U59C C62U A65U A70C, the yeast fitness was not above 0.5.

For the variant C4A G17A A21G C24G G67A A70G, the yeast fitness is not above 0.5.

With C4A C34G C62A C66U, the yeast fitness is not above 0.5.

Turning to C4A C5U U19A C55U, the yeast fitness is 0.539.

In the case of C4A U7C A45C C61G, the yeast fitness was not above 0.5.

In the case of C4A G6A C33U U53C, the yeast fitness was not above 0.5.

Consider C4A G23C C31U C34G A43G A45C A57U, for which the yeast fitness is not above 0.5.

As for C4A G39A, the yeast fitness came out at 0.914.

Regarding C4A C11A U13C U28G A43G, the yeast fitness was not above 0.5.

In the case of C4A C30G A40C C55A G58C A65U A70U, the yeast fitness is not above 0.5.

With C4A U7A A14G G17C A36G C61U, the yeast fitness was not above 0.5.

With C4A C11U G39C A45C, the yeast fitness was not above 0.5.

For the variant C4A G6A A69U, the yeast fitness was 0.623.

As for C4A G12A U16A G51A U54A, the yeast fitness was 0.542.

In the case of C4A G17C C31G A37C, the yeast fitness amounted to 0.748.

With C4A G17A G51A C60G A70U, the yeast fitness is not above 0.5.

Consider C4A G6A G52C A57C G63C, for which the yeast fitness was found to be 0.537.

Consider C4A G9C C11G A45C A57G, for which the yeast fitness came to 0.526.

For C4A G9C C31A G41A, the yeast fitness worked out at 0.773.

In the case of C4A C27U, the yeast fitness came to 0.901.

On to C4A C27G, for which the yeast fitness was found to be 0.674.

Take C4A C27A: the yeast fitness came to 0.798.

For the variant C4A C55A, the yeast fitness amounted to 0.587.

On to C4A G12C A37G G38A, for which the yeast fitness was not above 0.5.

In the case of C4A G9A C49A U53C, the yeast fitness is not above 0.5.

On to C4A G9A C24U C30U A36G A57G G58A G63A, for which the yeast fitness is not above 0.5.

For C4A C27U U28G C33G A36G C66U, the yeast fitness came out at 0.542.

C4A G17C G23C U53A: the yeast fitness is not above 0.5.

On to C4A C11G U19G A42G, for which the yeast fitness is not above 0.5.

For the variant C4A C22A C29U A69U, the yeast fitness is not above 0.5.

Regarding C4A G18A U59G, the yeast fitness came out at 0.657.

For C4A G17C G51C G58A, the yeast fitness is not above 0.5.

For C4A C29G A40U C55A G67C, the yeast fitness is not above 0.5.

With C4A G52C A57C G63C, the yeast fitness came to 0.56.

On to C4A C11G U19G U53C, for which the yeast fitness came out at 0.698.

Take C4A G17C A21U C33G: the yeast fitness turned out to be 0.517.

C4A G10C G58A: the yeast fitness turned out to be 0.713.

With C4A G38A, the yeast fitness was found to be 0.805.

For C4A G39A G52C C55G, the yeast fitness was not above 0.5.

As to C4A G50A A70G, the yeast fitness worked out at 0.57.

On to C4A C11U G18A A65C, for which the yeast fitness was 0.505.

For C4A C30U U54A, the yeast fitness is not above 0.5.

Consider C4A C22U C27U, for which the yeast fitness was not above 0.5.

For C4A C27G U32C A36G A57G G58A C62U A70U, the yeast fitness is not above 0.5.

For the variant C4A G25C C61G, the yeast fitness amounted to 0.711.

For C4A C27G A37C A45U U47C, the yeast fitness was not above 0.5.

As to C4A G25C C29G G41A C49U A65G C66U, the yeast fitness was not above 0.5.

As for C4A C31G G51C C66A, the yeast fitness was not above 0.5.

Take C4A C66U A69C: the yeast fitness came out at 0.585.

C4A G12C U19C C24G A43U U54C C61A: the yeast fitness is not above 0.5.

For C4A G17C G56A, the yeast fitness is not above 0.5.

In the case of C4A G23A C29U C34G G38C, the yeast fitness is not above 0.5.

C4A G6A C29G A57G: the yeast fitness amounted to 0.535.

With C4A G18A A20C U26G C27U C49U, the yeast fitness is not above 0.5.

As to C4A C49U A69C, the yeast fitness is 0.555.

In the case of C4A C29G G68C, the yeast fitness was not above 0.5.

C4A C29G C31A G67A: the yeast fitness was not above 0.5.

Consider C4A C11U C31G U53C U54G, for which the yeast fitness was not above 0.5.

As for C4A G44A C49U U54G C66U A70C, the yeast fitness was 0.503.

Consider C4A U8C A15C C31U G48C A65C, for which the yeast fitness was 0.608.

Consider C4A C22G C49A C55U C66A A69C, for which the yeast fitness is not above 0.5.

As to C4A C11U G56C C62G G68C, the yeast fitness was not above 0.5.

C4A C24U C55A A65C: the yeast fitness is not above 0.5.

Turning to C4A G18A C22U G44C C46U C49U, the yeast fitness is not above 0.5.

Take C4A U8A C24U G44A A70C: the yeast fitness is not above 0.5.

For the variant C4A C22G C29U G68C, the yeast fitness is not above 0.5.

Take C4A G23C A65G: the yeast fitness was 0.569.

As to C4A G39C G41C, the yeast fitness was not above 0.5.

Take C4A U16G: the yeast fitness worked out at 0.651.

Turning to C4A C24A G52C A57C U59A G63A, the yeast fitness is not above 0.5.

Turning to C4A G25C U26A C61A, the yeast fitness is not above 0.5.

C4A G23A C33G G58C: the yeast fitness is not above 0.5.

Regarding C4A G6A C29G, the yeast fitness is 0.549.

On to C4A C27U U32C G48C, for which the yeast fitness is not above 0.5.

Consider C4A C61G G63A, for which the yeast fitness is not above 0.5.

Consider C4A U16C G17A, for which the yeast fitness was 0.567.

On to C4A C31A A45U, for which the yeast fitness is not above 0.5.

For the variant C4A U13G A45U U47A, the yeast fitness was 0.616.

For C4A U7A C11U C31U U59A, the yeast fitness was not above 0.5.

On to C4A C22U A70C, for which the yeast fitness was 0.663.

In the case of C4A G23C G50A A57G, the yeast fitness was 0.62.

As for C4A C33A A65G, the yeast fitness was not above 0.5.

For the variant C4A C31G C62U, the yeast fitness turned out to be 0.71.

On to C4A C29U A37G G39C C49U G67A, for which the yeast fitness was not above 0.5.

For C4A C31A U32A, the yeast fitness is not above 0.5.

Regarding C4A C11G G18C C27G, the yeast fitness was not above 0.5.

Take C4A C31G C55A: the yeast fitness is 0.534.

As to C4A U13G, the yeast fitness turned out to be 0.619.

Turning to C4A U13A, the yeast fitness amounted to 0.595.

In the case of C4A C46U U47C C55U, the yeast fitness was not above 0.5.

Consider C4A C11A C61U, for which the yeast fitness was not above 0.5.

With C4A C29U, the yeast fitness is 0.763.

Turning to C4A C29G, the yeast fitness was 0.618.
